Measured values: ChEMBL document CHEMBL1122668, “Synthesis, conformational analysis, and antiarrhythmic properties of 7-benzyl-3-thia-7-azabicyclo[3.3.1]nonan-9-one, 7-benzyl-3-thia-7-azabicyclo[3.3.1]nonane hydroperchlorate, and 7-benzyl-9-phenyl-3-thia-7-azabicyclo[3.3.1]nonan-9-ol hydroperchlorate and derivatives: single-crystal X-ray …” (1984)
Activity calls are given as the source filed them. No cut-off for these calls is given here.

Legend:
[1] = species on record: Canis familiaris; assay: Compound was evaluated for abolition of ventricular tachycardia (Number/total);+ = slight degree; assay type: functional, organism-based; conditions: Canis lupus familiaris; Cardiac ventricle
Summary of the method: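 Dogs with 24-h myocardial infarction, anesthetized with 30 mg/kg iv sodium pentobarbital and given a left thoracotomy. Sustained ventricular tachycardia induced by three paced ventricular beats at 240–390/min. Compound given iv as a bolus in 50% ethanol. Pacing induction attempts repeated after dosing, up to 420/min. Abolition scored as number of dogs/total, with mean arterial pressure monitored.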

[2] = species on record: Canis familiaris; assay: Increase in mean blood pressure on Ventricular Tachycardia (VT); (SL-Slight); assay type: functional, Canis lupus familiaris
Summary of the method: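 Pentobarbital-anesthetized dogs with infarction, given the drug intravenously. Mean arterial blood pressure was monitored continuously during ventricular tachycardia induced by three paced ventricular beats.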

[3] = species on record: Canis familiaris; assay: Effect of compound on myocardial conduction abnormal; +++ = marked decrease; assay type: functional, organism-based; conditions: Canis lupus familiaris; Myocardium
Summary of the method: (§1)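 Pentobarbital-anesthetized dogs (30 mg/kg iv) with 24-h myocardial infarction, heart exposed by left thoracotomy. Recordings: lead II ECG, His bundle electrogram, and endocardial and epicardial electrodes over the infarct (abnormal tissue) plus a noninfarcted posterior epicardial reference (normal tissue). Atrial pacing from 180/min up to second-degree A-V block, before and after iv drug. Read-outs: intra-atrial, A-V nodal, His-Purkinje and ventricular conduction.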

[4] = species on record: Canis familiaris; assay: Effect of compound on myocardial conduction normal (A-V, I-V); […]; assay type: functional, organism-based; conditions: Canis lupus familiaris; Myocardium; summary of the method: as §1
[5] = species on record: Canis familiaris; assay: Compound was evaluated for abolition of ventricular tachycardia (Number/total); + = slight degree; assay type: functional, organism-based; conditions: Canis lupus familiaris; Cardiac ventricle
[6] = species on record: Canis familiaris; assay: Effect of compound on myocardial conduction abnormal; No change.; assay type: functional, organism-based; conditions: Canis lupus familiaris; Myocardium
[7] = species on record: Canis familiaris; assay: Effect of compound on myocardial conduction normal (A-V, I-V); No change.; assay type: functional, organism-based; conditions: Canis lupus familiaris; Myocardium
[8] = species on record: Canis familiaris; assay: Effect of compound on myocardial conduction abnormal; ++ = moderate decrease; assay type: functional, organism-based; conditions: Canis lupus familiaris; Myocardium
[9] = species on record: Canis familiaris; assay: Effect of compound on rate of induced ventricular tachycardia (VT) in dog; assay type: functional, Canis lupus familiaris, Cardiac ventricle
Summary of the method: (§2)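 Dogs with 24-h myocardial infarction under iv sodium pentobarbital (30 mg/kg), six per agent. Drug given as an iv bolus in 50% ethanol at 3 and 6 mg/kg; the reference agent was given iv at 2, 4 and 6 mg/kg. Sustained VT was induced by three paced ventricular beats at 240–390/min, with pacing retried up to 420/min after dosing. Read-outs were VT rate, abolition count and continuous mean arterial pressure.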

[10] = species on record: Canis familiaris; assay: Compound was tested for mean blood pressure on induced Ventricular Tachycardia (VT); assay type: functional, Canis lupus familiaris; summary of the method: as §2
[11] = Compound was evaluated for abolition of ventricular tachycardia (Number/total); 0/6.; assay type: functional, tissue-based; conditions: Cardiac ventricle

Question: Which Abolition [1] does the source give for `OC1(c2ccccc2)C2CSCC1CN(Cc1ccccc1)C2.[O-][Cl+3]([O-])([O-])O` (stereo not given) here?
Answer: The Abolition was “slight degree”.

Question: What about the Mean blood pressure [2] of the same compound?
Answer: Its Mean blood pressure is under 10%.

Question: What about the Effect [3] of the same compound?
Answer: The Effect was “marked decrease”.

Question: What about the Effect [4] of the same compound?
Answer: Its Effect is “marked decrease”.

Question: With `O=C1C2CSCC1CN(Cc1ccccc1)C2.[O-][Cl+3]([O-])([O-])O` as the compound, how does the Mean blood pressure [2] read?
Answer: The Mean blood pressure was 15%.

Question: Which results are given for `O=C1C2CSCC1CN(Cc1ccccc1)C2` [listing 1 of 2 here]?
Answer: Abolition [5]: slight degree; Change in myocardial conduction [6]: inactive; Change in myocardial conduction [7]: inactive; Effect [8]: moderate decrease

Question: With `[O-][Cl+3]([O-])([O-])O.c1ccc(CN2CC3CSCC(C3)C2)cc1` as the compound, how does the Rate [9] read?
Answer: Its Rate is 250.

Question: What about the Mean blood pressure [10] of the same compound?
Answer: The Mean blood pressure was 112 mmHg.

Question: For `O=C1C2CSCC1CN(Cc1ccccc1)C2` [listing 2 of 2 here], which Mean blood pressure [2] is on record?
Answer: Its Mean blood pressure is under 10%.

Question: What does the source list for `CCN(CC)CC(=O)Nc1c(C)cccc1C` [LIDOCAINE]?
Answer: Rate [9]: 315; Mean blood pressure [10]: 95 mmHg; Ratio [11]: inactive
